Article PMC5788414 (Journal of Medicinal Chemistry, 2017)
Several values for one entry are separate records, joined by “and”; a condition that tells them apart may be missing. Equal entries are not always repeated. Entries after “also recorded” stand apart in the source; their conditions may differ.

Tests used:
[1] = tested on: RS4;11 acute leukemia cell line; assay: Cell growth inhibition; assay type: cell-based, human; settings: comparator 23
[2] = tested on: MOLM-13 acute leukemia cell line; assay: Cell growth inhibition; assay type: cell-based, human; settings: MOLM13; comparator 23
[3] = tested on: BRD2, BRD3, and BRD4 proteins; assay: Western blotting of BET protein levels in RS4; assay type: cell-based, human
[4] = Drug concentration in RS4; assay type: in vivo, SCID mice
Procedure, shortened: (§1)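 Female SCID C.B-17 mice bearing RS4;11 tumours received a single 5 mg/kg IV dose in 20% PEG 400, 6% Cremophor EL and 74% PBS. Mice were killed at 1, 3, 6 and 24 h (two mice per time point, three tumours per time point). Plasma came from blood spun at 15 000 rpm for 10 min; tumours were frozen and ground in liquid nitrogen. Samples were kept at −80 °C and assayed by LC–MS/MS on a C18 column.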

BRD3 = BRD3 (Homo sapiens, UniProt Q15059); assay: Western blotting of BRD3 protein level in RS4; assay type: cell-based; settings: RS4;11 cells, Western blot
Sequence of BRD3 (Q15059 whole entry): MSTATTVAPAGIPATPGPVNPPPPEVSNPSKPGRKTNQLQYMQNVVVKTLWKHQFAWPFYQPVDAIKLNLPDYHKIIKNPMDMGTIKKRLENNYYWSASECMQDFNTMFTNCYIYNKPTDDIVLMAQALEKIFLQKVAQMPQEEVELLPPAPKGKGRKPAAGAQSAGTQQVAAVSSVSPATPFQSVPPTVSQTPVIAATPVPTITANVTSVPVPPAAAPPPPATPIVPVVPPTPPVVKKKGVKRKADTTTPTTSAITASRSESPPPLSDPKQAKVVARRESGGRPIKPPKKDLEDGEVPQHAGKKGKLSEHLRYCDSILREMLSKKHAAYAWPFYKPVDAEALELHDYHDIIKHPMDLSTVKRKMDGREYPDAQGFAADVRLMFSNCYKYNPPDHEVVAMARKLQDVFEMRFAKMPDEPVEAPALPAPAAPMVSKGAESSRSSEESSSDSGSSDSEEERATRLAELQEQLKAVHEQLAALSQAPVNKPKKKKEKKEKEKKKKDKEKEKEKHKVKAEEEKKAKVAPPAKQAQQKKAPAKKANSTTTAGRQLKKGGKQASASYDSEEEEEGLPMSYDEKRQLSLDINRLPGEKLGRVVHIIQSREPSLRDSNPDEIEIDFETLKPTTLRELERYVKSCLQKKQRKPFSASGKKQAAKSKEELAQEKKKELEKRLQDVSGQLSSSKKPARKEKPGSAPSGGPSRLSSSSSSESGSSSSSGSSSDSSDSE
Procedure, shortened: (§2)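 RS4;11 cells (2 × 10⁶/well) were treated with the test compound at the indicated concentrations for 3 h or 24 h. Cells were lysed in RIPA buffer with protease inhibitors. Lysate (20 μg per lane) was separated by SDS–PAGE, blotted onto PVDF, and probed with BRD2, BRD3 and BRD4 antibodies, with GAPDH as the loading control.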

RS4;11 cell line [5] = assay: Apoptosis induction by flow cytometry; assay type: cell-based, human; settings: RS4;11, 24 h treatment
Procedure, shortened: (§3)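 RS4;11 or MOLM-13 cells were grown in RPMI 1640 with 10% FBS and 1% penicillin–streptomycin at 37 °C, 5% CO₂, and used within three months of thawing. Cells were treated with the test compound at the indicated concentrations for 24 h. They were then stained with annexin V and propidium iodide and analysed by flow cytometry.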

RS4;11 xenograft tumors = assay: Antitumor efficacy in RS4; assay type: in vivo; settings: mice, 5 mg/kg intravenously
Procedure, shortened: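 Human RS4;11 leukaemia cells (5 × 10⁶, in 50% Matrigel) were injected subcutaneously on the dorsal side of SCID mice, one tumour per mouse. At ∼100 mm³, mice were randomised to treatment or vehicle groups. The test compound was given at 5 mg/kg IV every other day, three times a week, for 3 weeks. Tumours were measured by calipers 2–3 times weekly (V = LW²/2). Body weight and toxicity signs were monitored.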

[6] = tested on: triple-negative human breast cancer; settings: in vitro and in vivo ref 32; cited from earlier work
c-Myc [7] = assay: Pharmacodynamic Western blotting of c-Myc in RS4; assay type: in vivo, SCID mice; settings: single intravenous dose, 5 mg/kg
Procedure, shortened: (§4)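 SCID mice bearing RS4;11 xenografts were given one 5 mg/kg IV dose of the test compound and killed at 1, 3, 6 or 24 h; vehicle-treated mice were killed at 6 h. Two mice were used per time point, with one or two tumours each. Lysates were run on 4–20% gels and immunoblotted on PVDF for BRD2–4, c-Myc, PARP and caspase-3. Actin was the loading control, with ECL detection.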

[8] = tested on: BRD2, BRD3, and BRD4 proteins; assay: Pharmacodynamic Western blotting of BET proteins in RS4; assay type: in vivo, SCID mice; settings: single intravenous dose, 5 mg/kg
Procedure, shortened: as §4

[9] = Drug concentration in plasma; assay type: in vivo, SCID mice
Procedure, shortened: as §1

c-Myc [10] = assay: Western blotting of c-Myc level in RS4; assay type: cell-based, human; settings: for Concentration effectively down-regulating the level of c-Myc: RS4;11 cells, 24 h treatment, Western blot
Procedure, shortened: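 RS4;11 cells (2 × 10⁶/well) were exposed for 24 h to the test compound at the indicated concentrations. Cells were lysed in RIPA buffer with protease inhibitors. Lysate (20 μg per lane) was separated by SDS–PAGE, transferred to PVDF, and immunoblotted for c-Myc, with GAPDH as the loading control.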

BRD4 = BRD4 (Homo sapiens, UniProt O60885); assay: Western blotting of BRD4 protein level in RS4; assay type: cell-based; settings: RS4;11 cells
Procedure, shortened: as §2

[11] = In vitro metabolite identification in mouse liver microsomes; assay type: in vitro ADME; settings: 10 μM, MLM with β-NADPH, 37 °C, 20 and 40 min
Procedure, shortened: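 Incubation was quenched with a 3-fold volume of ice-cold acetonitrile, then centrifuged at 15 000 rpm for 10 min; supernatant stored at −80 °C. Negative controls omitted NADPH or used boiled microsomes. Metabolites were identified by tandem mass spectrometry, starting from the parent's product ion spectrum to establish fragmentation.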

MOLM-13 cell line [12] = assay: Cell cycle arrest by flow cytometry; assay type: cell-based, human; settings: MOLM-13, 24 h
Procedure, shortened: (§5)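 Cell cycle was read by propidium iodide staining and flow cytometry after 24 h exposure to the test compound at the indicated concentrations. RS4;11 or MOLM-13 cells were cultured in RPMI 1640 with 10% FBS and 1% penicillin–streptomycin at 37 °C, 5% CO₂, and used within three months of thawing.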

RS4;11 cell line [13] = assay: Cell cycle arrest by flow cytometry; assay type: cell-based, human; settings: RS4;11, 24 h
Procedure, shortened: as §5

BRD2 = BRD2 (Homo sapiens, UniProt P25440); assay: Western blotting of BRD2 protein level in RS4; assay type: cell-based; settings: RS4;11 cells, Western blot
Sequence of BRD2 (P25440 whole entry): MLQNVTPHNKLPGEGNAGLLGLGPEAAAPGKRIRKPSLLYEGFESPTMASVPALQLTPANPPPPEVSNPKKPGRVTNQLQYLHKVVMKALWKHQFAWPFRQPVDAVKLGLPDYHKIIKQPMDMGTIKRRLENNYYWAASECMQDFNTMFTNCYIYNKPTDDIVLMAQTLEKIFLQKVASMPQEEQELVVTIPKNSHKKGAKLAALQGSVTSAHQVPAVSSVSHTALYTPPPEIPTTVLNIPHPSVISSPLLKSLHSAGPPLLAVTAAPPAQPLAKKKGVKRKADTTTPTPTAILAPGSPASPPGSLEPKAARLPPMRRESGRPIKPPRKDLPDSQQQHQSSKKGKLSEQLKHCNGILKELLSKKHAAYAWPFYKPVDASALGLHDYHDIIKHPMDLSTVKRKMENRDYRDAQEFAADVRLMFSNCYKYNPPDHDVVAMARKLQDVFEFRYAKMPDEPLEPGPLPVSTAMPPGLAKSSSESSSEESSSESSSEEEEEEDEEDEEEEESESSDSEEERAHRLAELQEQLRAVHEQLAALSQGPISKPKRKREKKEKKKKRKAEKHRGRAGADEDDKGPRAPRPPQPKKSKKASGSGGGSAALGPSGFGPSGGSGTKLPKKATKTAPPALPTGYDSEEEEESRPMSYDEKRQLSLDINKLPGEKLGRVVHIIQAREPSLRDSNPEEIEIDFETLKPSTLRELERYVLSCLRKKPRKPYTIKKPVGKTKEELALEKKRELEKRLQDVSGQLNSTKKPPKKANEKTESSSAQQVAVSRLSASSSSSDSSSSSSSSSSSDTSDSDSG
Procedure, shortened: as §2

PARP and caspase-3 = assay: Pharmacodynamic Western blotting of PARP and caspase-3 cleavage in RS4; assay type: in vivo, SCID mice; settings: single intravenous dose, 5 mg/kg
Procedure, shortened: as §4

MOLM-13 cell line [14] = assay: Apoptosis induction by flow cytometry; assay type: cell-based, human; settings: MOLM-13, 24 h treatment
Procedure, shortened: as §3

[15] = Animal weight and signs of toxicity in RS4; assay type: in vivo; settings: mice bearing RS4;11 xenografts, 5 mg/kg intravenously, three times a week for 3 weeks
Procedure, shortened: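 Subcutaneous dorsal xenografts in SCID mice: 5 × 10⁶ RS4;11 cells in 50% Matrigel, one tumor per mouse. Mice randomised to treatment or vehicle groups at ~100 mm³. Dosing was intravenous every other day. Toxicity signs checked daily. Body weight recorded 2–3 times per week during treatment and at least weekly afterwards.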

BRD2, BRD3, and BRD4 = assay: FP-based competitive binding assays, BET proteins overall; settings: binding to BRD2, BRD3, BRD4; comparator 1 or 2
acute leukemia model = acute leukemia model in mice ref 23; cited from earlier work
[16] = RS4;11 cells, 3 h treatment, Western blot
[17] = 1 h after single 5 mg/kg intravenous dose
[18] = 3 h after single 5 mg/kg intravenous dose
[19] = 6 h after single 5 mg/kg intravenous dose

COc1cc2c(cc1-c1c(C)noc1C)[nH]c1nc(C(=O)NCCCCCc3cccc4c3CN(C3CCC(=O)NC3=O)C4=O)ncc12 (stereo not shown) [Compound 27, 7-(3,5-Dimethylisoxazol-4-yl)-N-(5-(2-(2,6-dioxopiperidin-3-yl)-1-oxoisoindolin-4-yl)pentyl)-6-methoxy-9H-pyrimido[4,5-b]indole-2-carboxamide]
times less potent than 23 in cell growth inhibition [1]: > 10 000 times | times less potent than 23 in cell growth inhibition [2]: > 400 times

CCn1nc(C2CC2)cc1Nc1nc(C(=O)NCCCCCc2cccc3c2CN(C2CCC(=O)NC2=O)C3=O)nc2[nH]c3cc(-c4c(C)noc4C)c(OC)cc3c12 (stereo not shown) [Compound 23, 4-((3-Cyclopropyl-1-ethyl-1H-pyrazol-5-yl)amino)-7-(3,5-dimethylisoxazol-4-yl)-N-(5-(2-(2,6-dioxopiperidin-3-yl)-1-oxoisoindolin-4-yl)pentyl)-6-methoxy-9H-pyrimido[4,5-b]indole-2-carboxamide]
Lowest concentrations effective in decreasing the level of BRD2, BRD3, and BRD4 proteins [3, 16]: 0.1 to 0.3 nM | Concentrations inducing degradation of BRD2, BRD3, and BRD4 proteins ([3]; RS4;11 leukemia cells): 30 to 100 pM | concn in tumor, individual tumor [4, 17]: 123 ng/g and 240.5 ng/g | concn in tumor, individual tumor [4, 18]: 89 ng/g and 120.5 ng/g | concn in tumor, individual tumor [4, 19]: 31.9 ng/g | Lowest concentration effective in decreasing the level of BRD3 protein (BRD3; 3 h treatment): 0.1 nM | Lowest concentration effectively reducing the level of BRD3 protein (BRD3; 24 h treatment): 0.1 nM | Concentration inducing robust apoptosis (RS4;11 cell line [5]): 3 to 10 nM | Antitumor activity against RS4;11 xenograft tumors (RS4;11 xenograft tumors): rapid tumor regression | Activity against triple-negative human breast cancer [6]: very potent and efficacious | Duration of c-Myc down-regulation in tumor tissue (c-Myc [7]): at least 6 h | Duration of reduction of BRD2, BRD3, and BRD4 proteins in tumor tissue [8]: > 24 h | Onset of reduction of BRD2, BRD3, and BRD4 proteins in tumor tissue [8]: 1 h | concn in plasma, individual mice [9, 17]: 362 ng/mL | concn in plasma, individual mice [9, 18]: 76.1 ng/mL | concn in plasma, individual mice [9, 19]: 7.4 ng/mL | times more potent than 8 in down-regulation of c-Myc protein (c-Myc [10]; RS4;11 cell line, comparator 8): > 1000 times | Concentration effectively down-regulating the level of c-Myc (c-Myc [10]): 0.1 nM | Lowest concentration effective in decreasing the level of BRD4 protein (BRD4; 3 h treatment, Western blot): 0.3 nM | Lowest concentration degrading BRD4 protein (BRD4; 24 h treatment): 30 pM | Lowest concentration effectively reducing the level of BRD4 protein (BRD4; 24 h treatment, Western blot): 0.03 nM | Major metabolite in mouse liver microsomes [11]: mono- or dihydroxylated product occurring in the alkyl chain in the linker | Concentration effective in inducing cell cycle arrest (MOLM-13 cell line [12]): 1 to 3 nM | Concentration effective in inducing cell cycle arrest (RS4;11 cell line [13]): 0.3 nM | Lowest concentration effective in decreasing the level of BRD2 protein (BRD2; 3 h treatment): 0.3 nM | Lowest concentration effectively reducing the level of BRD2 protein (BRD2; 24 h treatment): 0.1 nM | Onset of cleavage of PARP and caspase-3 in tumor tissue (PARP and caspase-3): 3 h | Time of peak cleavage of PARP and caspase-3 in tumor tissue (PARP and caspase-3): 6 h | Concentration inducing robust apoptosis (MOLM-13 cell line [14]): 3 to 10 nM | Animal weight loss or signs of toxicity [15]: no animal weight loss or other signs of toxicity; also recorded: minimal body weight change; also recorded: no signs of toxicity

CCn1nc(C2CC2)cc1Nc1nc(C(=O)NC)nc2[nH]c3cc(-c4c(C)noc4C)c(OC)cc3c12 [Compound 8, 4-((3-Cyclopropyl-1-ethyl-1H-pyrazol-5-yl)amino)-7-(3,5-dimethylisoxazol-4-yl)-6-methoxy-N-methyl-9H-pyrimido[4,5-b]indole-2-carboxamide]
Effect of pretreatment on degradation of BRD2, BRD3, and BRD4 induced by 23 ([3]; RS4;11 cells, 2 h pretreatment, then 3 h treatment with 23 at 1 nM): effectively blocks | Effect on the level of BRD2–4 proteins ([3]; RS4;11 cells, 3 h, at both 100 and 300 nM): fails to decrease | Effect on the level of BRD2–4 proteins ([3]; RS4;11 cells, 24 h, all concentrations tested (30–1000 nM)): no effect | Concentration inducing robust apoptosis (RS4;11 cell line [5]): > 300 nM | times more potent than 1 or 2 in binding (BRD2, BRD3, and BRD4): > 10 times | Concentration effectively down-regulating the level of c-Myc (c-Myc [10]): 300 to 1000 nM | Concentration effective in inducing cell cycle arrest (MOLM-13 cell line [12]): 30 to 100 nM | Concentration effective in inducing cell cycle arrest (RS4;11 cell line [13]): 30 nM | Concentration inducing robust apoptosis (MOLM-13 cell line [14]): > 300 nM

Cc1sc2c(c1C)C(c1ccc(Cl)cc1)=N[C@@H](CC(=O)NCCCCNC(=O)COc1cccc3c1C(=O)N(C1CCC(=O)NC1=O)C3=O)c1nnc(C)n1-2 (stereo partly shown) [Compound 4, dBET1, reference compound]
Effect on the level of BRD2, BRD3, and BRD4 proteins [3, 16]: effectively decrease | Inhibition of tumor growth in vivo compared with 1 (acute leukemia model): more effective
